Test results reported in ChEMBL document CHEMBL4261538, “Synthesis and molecular docking studies of xanthone attached amino acids as potential antimicrobial and anti-inflammatory agents” (Medchemcomm, 2017).
Converted amounts (≈) assume the structure as drawn.

What was measured:
Staphylococcus aureus [1] = experiment: Antibacterial activity against Staphylococcus aureus at 25 ug/ml incubated for 24 hrs by agar well diffusion method; type: functional; conditions: read-out: DIZ
Summary of the method: (§1)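 Bacteria grown in nutrient broth at 37 °C for 24 h, then subcultured at room temperature. Compounds dissolved in DMSO at 5 mg mL⁻¹ and 5–20 µL added to 6 mm wells, giving 25, 50, 75, 100 µg per well. Gentamicin was the positive control and DMSO the negative control. Plates held at 37 °C for 24 h, then inhibition zone diameter (mm) measured. Values are means of three determinations.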

Staphylococcus aureus [2] = experiment: Antibacterial activity against Staphylococcus aureus at 50 ug/ml incubated for 24 hrs by agar well diffusion method; type: functional; conditions: read-out: DIZ; summary of the method: as §1
Staphylococcus aureus [3] = experiment: Antibacterial activity against Staphylococcus aureus at 75 ug/ml incubated for 24 hrs by agar well diffusion method; type: functional; conditions: read-out: DIZ; summary of the method: as §1
Staphylococcus aureus [4] = experiment: Antibacterial activity against Staphylococcus aureus at 100 ug/ml incubated for 24 hrs by agar well diffusion method; type: functional; conditions: read-out: DIZ; summary of the method: as §1
Bacillus subtilis [5] = experiment: Antibacterial activity against Bacillus subtilis at 25 ug/ml incubated for 24 hrs by agar well diffusion method; type: functional; conditions: read-out: DIZ; summary of the method: as §1
Bacillus subtilis [6] = experiment: Antibacterial activity against Bacillus subtilis at 50 ug/ml incubated for 24 hrs by agar well diffusion method; type: functional; conditions: read-out: DIZ; summary of the method: as §1
Bacillus subtilis [7] = experiment: Antibacterial activity against Bacillus subtilis at 75 ug/ml incubated for 24 hrs by agar well diffusion method; type: functional; conditions: read-out: DIZ; summary of the method: as §1
Bacillus subtilis [8] = experiment: Antibacterial activity against Bacillus subtilis at 100 ug/ml incubated for 24 hrs by agar well diffusion method; type: functional; conditions: read-out: DIZ; summary of the method: as §1
Escherichia coli [9] = experiment: Antibacterial activity against Escherichia coli at 25 ug/ml incubated for 24 hrs by agar well diffusion method; type: functional; conditions: read-out: DIZ; summary of the method: as §1
Escherichia coli [10] = experiment: Antibacterial activity against Escherichia coli at 50 ug/ml incubated for 24 hrs by agar well diffusion method; type: functional; conditions: read-out: DIZ; summary of the method: as §1
Escherichia coli [11] = experiment: Antibacterial activity against Escherichia coli at 75 ug/ml incubated for 24 hrs by agar well diffusion method; type: functional; conditions: read-out: DIZ; summary of the method: as §1
Escherichia coli [12] = experiment: Antibacterial activity against Escherichia coli at 100 ug/ml incubated for 24 hrs by agar well diffusion method; type: functional; conditions: read-out: DIZ; summary of the method: as §1
Klebsiella pneumoniae [13] = experiment: Antibacterial activity against Klebsiella pneumoniae at 25 ug/ml incubated for 24 hrs by agar well diffusion method; type: functional; conditions: read-out: DIZ; summary of the method: as §1
Klebsiella pneumoniae [14] = experiment: Antibacterial activity against Klebsiella pneumoniae at 50 ug/ml incubated for 24 hrs by agar well diffusion method; type: functional; conditions: read-out: DIZ; summary of the method: as §1
Klebsiella pneumoniae [15] = experiment: Antibacterial activity against Klebsiella pneumoniae at 75 ug/ml incubated for 24 hrs by agar well diffusion method; type: functional; conditions: read-out: DIZ; summary of the method: as §1
Klebsiella pneumoniae [16] = experiment: Antibacterial activity against Klebsiella pneumoniae at 100 ug/ml incubated for 24 hrs by agar well diffusion method; type: functional; conditions: read-out: DIZ; summary of the method: as §1
Aspergillus niger [17] = experiment: Antifungal activity against Aspergillus niger at 25 ug/ml incubated for 48 hrs by agar well diffusion method; type: functional; conditions: read-out: DIZ
Summary of the method: (§2)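 Compounds dissolved in DMSO at 5 mg mL⁻¹ and 5–20 µL added to 6 mm wells, giving 25, 50, 75, 100 µg per well. Bavistin was the positive control and DMSO the negative control. Plates incubated at 28 °C for 48 h, then inhibition zone diameter (mm) measured. Values are means of three determinations.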

Aspergillus niger [18] = experiment: Antifungal activity against Aspergillus niger at 50 ug/ml incubated for 48 hrs by agar well diffusion method; type: functional; conditions: read-out: DIZ; summary of the method: as §2
Aspergillus niger [19] = experiment: Antifungal activity against Aspergillus niger at 75 ug/ml incubated for 48 hrs by agar well diffusion method; type: functional; conditions: read-out: DIZ; summary of the method: as §2
Aspergillus niger [20] = experiment: Antifungal activity against Aspergillus niger at 100 ug/ml incubated for 48 hrs by agar well diffusion method; type: functional; conditions: read-out: DIZ; summary of the method: as §2
Candida albicans [21] = experiment: Antifungal activity against Candida albicans at 25 ug/ml incubated for 48 hrs by agar well diffusion method; type: functional; conditions: read-out: DIZ; summary of the method: as §2
Candida albicans [22] = experiment: Antifungal activity against Candida albicans at 50 ug/ml incubated for 48 hrs by agar well diffusion method; type: functional; conditions: read-out: DIZ; summary of the method: as §2
Candida albicans [23] = experiment: Antifungal activity against Candida albicans at 75 ug/ml incubated for 48 hrs by agar well diffusion method; type: functional; conditions: read-out: DIZ; summary of the method: as §2
Candida albicans [24] = experiment: Antifungal activity against Candida albicans at 100 ug/ml incubated for 48 hrs by agar well diffusion method; type: functional; conditions: read-out: DIZ; summary of the method: as §2
Fusarium oxysporum [25] = experiment: Antifungal activity against Fusarium oxysporum at 25 ug/ml incubated for 48 hrs by agar well diffusion method; type: functional; conditions: read-out: DIZ; summary of the method: as §2
Fusarium oxysporum [26] = experiment: Antifungal activity against Fusarium oxysporum at 50 ug/ml incubated for 48 hrs by agar well diffusion method; type: functional; conditions: read-out: DIZ; summary of the method: as §2
Fusarium oxysporum [27] = experiment: Antifungal activity against Fusarium oxysporum at 75 ug/ml incubated for 48 hrs by agar well diffusion method; type: functional; conditions: read-out: DIZ; summary of the method: as §2
Fusarium oxysporum [28] = experiment: Antifungal activity against Fusarium oxysporum at 100 ug/ml incubated for 48 hrs by agar well diffusion method; type: functional; conditions: read-out: DIZ; summary of the method: as §2
Staphylococcus aureus [29] = experiment: Antibacterial activity against Staphylococcus aureus incubated for 24 hrs by microdilution method; type: functional
Bacillus subtilis [30] = experiment: Antibacterial activity against Bacillus subtilis incubated for 24 hrs by microdilution method; type: functional
Escherichia coli [31] = experiment: Antibacterial activity against Escherichia coli incubated for 24 hrs by microdilution method; type: functional
Klebsiella pneumoniae [32] = experiment: Antibacterial activity against Klebsiella pneumoniae incubated for 24 hrs by microdilution method; type: functional
Aspergillus niger [33] = experiment: Antifungal activity against Aspergillus niger incubated for 48 to 72 hrs by microdilution method; type: functional
Summary of the method: (§3)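 Sabouraud agar plates inoculated with fungal suspension at 10⁵ CFU mL⁻¹ plus serially diluted compounds and bavistin reference, both in DMSO. Incubated at 25 °C for 48–72 h. MIC is the lowest concentration completely inhibiting growth. Values are means of three determinations.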

Candida albicans [34] = experiment: Antifungal activity against Candida albicans incubated for 48 to 72 hrs by microdilution method; type: functional; summary of the method: as §3
Fusarium oxysporum [35] = experiment: Antifungal activity against Fusarium oxysporum incubated for 48 to 72 hrs by microdilution method; type: functional; summary of the method: as §3
Staphylococcus aureus [36] = experiment: Induction of cell membrane damage in Staphylococcus aureus assessed as cell content leakage at MIC by spectrophotometric method; type: functional, organism-based; conditions: TDE = time-dependent effect
Summary of the method: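 Log-phase S. aureus inoculated into 0.1% sterile peptone water, with an untreated control, and held at 37 °C for 0, 30, 60 and 120 min. 1 mL of broth centrifuged and supernatant OD read at 260 nm to measure released DNA. Run in triplicate, repeated three times.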

Erythrocyte = experiment: Anti-inflammatory activity in human RBC assessed as inhibition of hypotonic solution-induced hemolysis after 10 mins by spectrophotometric method; type: functional, cell-based
Summary of the method: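 Human blood (heparinized) washed with 0.9% saline, packed cells made into a 40% v/v stock in isotonic phosphate buffer (154 mM NaCl, 10 mM sodium phosphate, pH 7.4). Stock RBC mixed with hypotonic buffer (50 mM NaCl, 10 mM phosphate, pH 7.4) plus sample at 20–100 µg mL⁻¹.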

SMILES | zone of inhibition at 25 µg/mL (Staphylococcus aureus [1]) [mm] | zone of inhibition at 50 µg/mL (Staphylococcus aureus [2]) [mm] | zone of inhibition at 75 µg/mL (Staphylococcus aureus [3]) [mm] | zone of inhibition at 100 µg/mL (Staphylococcus aureus [4]) [mm] | zone of inhibition at 25 µg/mL (Bacillus subtilis [5]) [mm] | zone of inhibition at 50 µg/mL (Bacillus subtilis [6]) [mm] | zone of inhibition at 75 µg/mL (Bacillus subtilis [7]) [mm] | zone of inhibition at 100 µg/mL (Bacillus subtilis [8]) [mm] | zone of inhibition at 25 µg/mL (Escherichia coli [9]) [mm] | zone of inhibition at 50 µg/mL (Escherichia coli [10]) [mm] | zone of inhibition at 75 µg/mL (Escherichia coli [11]) [mm] | zone of inhibition at 100 µg/mL (Escherichia coli [12]) [mm] | zone of inhibition at 25 µg/mL (Klebsiella pneumoniae [13]) [mm] | zone of inhibition at 50 µg/mL (Klebsiella pneumoniae [14]) [mm] | zone of inhibition at 75 µg/mL (Klebsiella pneumoniae [15]) [mm] | zone of inhibition at 100 µg/mL (Klebsiella pneumoniae [16]) [mm] | zone of inhibition at 25 µg/mL (Aspergillus niger [17]) [mm] | zone of inhibition at 50 µg/mL (Aspergillus niger [18]) [mm] | zone of inhibition at 75 µg/mL (Aspergillus niger [19]) [mm] | zone of inhibition at 100 µg/mL (Aspergillus niger [20]) [mm] | further results
Cl.N[C@@H](Cc1c[nH]c2ccccc12)C(=O)Oc1ccc2c(=O)c3ccccc3oc2c1 | 24 | 31 | 37 | 42 | 26 | 32 | 36 | 43 | 26 | 31 | 38 | 43 | 23 | 30 | 37 | 44 | 28 | 31 | 40 | 46 | zone of inhibition at 25 µg/mL (Candida albicans [21]): 26 mm; zone of inhibition at 50 µg/mL (Candida albicans [22]): 33 mm; zone of inhibition at 75 µg/mL (Candida albicans [23]): 39 mm; zone of inhibition at 100 µg/mL (Candida albicans [24]): 44 mm; zone of inhibition at 25 µg/mL (Fusarium oxysporum [25]): 25 mm; zone of inhibition at 50 µg/mL (Fusarium oxysporum [26]): 32 mm; zone of inhibition at 75 µg/mL (Fusarium oxysporum [27]): 37 mm; zone of inhibition at 100 µg/mL (Fusarium oxysporum [28]): 42 mm; MIC (Staphylococcus aureus [29]): 16 µg/mL; MIC (Bacillus subtilis [30]): 16 µg/mL; MIC (Escherichia coli [31]): 15 µg/mL; MIC (Klebsiella pneumoniae [32]): 22 µg/mL; MIC (Aspergillus niger [33]): 21 µg/mL; MIC (Candida albicans [34]): 20 µg/mL; MIC (Fusarium oxysporum [35]): 20 µg/mL; Activity (Staphylococcus aureus [36]): Tde; IC50 (Erythrocyte): 26 µg/mL
CC(C)(C)OC(=O)N[C@@H](Cc1ccc(O)cc1)C(=O)Oc1ccc2c(=O)c3ccccc3oc2c1 | 20 | 26 | 32 | 36 | 20 | 28 | 35 | 37 | 20 | 27 | 33 | 36 | 18 | 24 | 30 | 34 | 22 | 30 | 37 | 41 | zone of inhibition at 25 µg/mL (Candida albicans [21]): 20 mm; zone of inhibition at 50 µg/mL (Candida albicans [22]): 29 mm; zone of inhibition at 75 µg/mL (Candida albicans [23]): 34 mm; zone of inhibition at 100 µg/mL (Candida albicans [24]): 37 mm; zone of inhibition at 25 µg/mL (Fusarium oxysporum [25]): 22 mm; zone of inhibition at 50 µg/mL (Fusarium oxysporum [26]): 29 mm; zone of inhibition at 75 µg/mL (Fusarium oxysporum [27]): 36 mm; zone of inhibition at 100 µg/mL (Fusarium oxysporum [28]): 42 mm; MIC (Staphylococcus aureus [29]): 21 µg/mL (≈ 44.2 µM); MIC (Bacillus subtilis [30]): 20 µg/mL (≈ 42.1 µM); MIC (Escherichia coli [31]): 19 µg/mL (≈ 40 µM); MIC (Klebsiella pneumoniae [32]): 24 µg/mL (≈ 50.5 µM); MIC (Aspergillus niger [33]): 22 µg/mL (≈ 46.3 µM); MIC (Candida albicans [34]): 24 µg/mL (≈ 50.5 µM); MIC (Fusarium oxysporum [35]): 22 µg/mL (≈ 46.3 µM); Activity (Staphylococcus aureus [36]): Tde; IC50 (Erythrocyte): 32 µg/mL (≈ 67.3 µM)
